Test results from ChEMBL document CHEMBL1128448, “Synthesis and antifungal activity of new azole derivatives containing an N-acylmorpholine ring” (1995).
In brackets after ≈: the same amount, converted by molar mass.

Assays:
[1] = system: Meyerozyma guilliermondii; experiment: In vitro evaluation of minimum inhibitory concentration against Candida guilliermondii 26; type: functional
Method in brief: (§1)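 Stocks are 800 μg/mL in 50% ethanol. Each plate gets 10 μL of inoculum at 10^5 cfu/mL. Incubation at 25 °C, 48 h for yeasts and 120 h for dermatophytes and molds. Organisms are ATCC strains or clinical isolates.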

Mus sp. [2] = experiment: In vivo evaluation of % survival rate after peroral administration on 7th day at dose 1 mg/kg; type: functional; conditions: for Survival: route oral, 1 mg/kg
Mus sp. [3] = experiment: In vivo evaluation of % survival rate after peroral administration on 3rd day at dose 2.5 mg/kg; type: functional; conditions: for survival at 2.5 mg/kg: Mus sp., po
Microsporum canis = experiment: In vitro evaluation of minimum inhibitory concentration against Microsporum canis 47; type: functional; method in brief: as §1
Candida parapsilosis = experiment: In vitro evaluation of minimum inhibitory concentration against Candida parapsilosis 61; type: functional; method in brief: as §1
Mus sp. [4] = experiment: In vivo evaluation of % survival rate after peroral administration on 5th day at dose 1 mg/kg; type: functional; conditions: for Survival: route oral, 1 mg/kg
Rhodotorula mucilaginosa = experiment: In vitro evaluation of minimum inhibitory concentration against Rhodotorula rubra 16; type: functional; method in brief: as §1
Trichophyton benhamiae = experiment: In vitro evaluation of minimum inhibitory concentration against Trichophyton mentagrophytes 23; type: functional, Arthroderma benhamiae; method in brief: as §1
Mus sp. [5] = experiment: In vivo evaluation of % survival rate after peroral administration on 9th day at dose 2.5 mg/kg; type: functional; conditions: for survival at 2.5 mg/kg: Mus sp., po
Mus sp. [6] = experiment: In vivo evaluation of % survival rate after peroral administration on 9th day at dose 1 mg/kg; type: functional; conditions: for Survival: route oral, 1 mg/kg
Mus sp. [7] = experiment: In vivo evaluation of % survival rate after peroral administration on 3rd day at dose 1 mg/kg; type: functional; conditions: for Survival: route oral, 1 mg/kg
Trichophyton rubrum = experiment: In vitro evaluation of minimum inhibitory concentration against Trichophyton rubrum 90; type: functional; method in brief: as §1
Pichia kudriavzevii = experiment: In vitro evaluation of minimum inhibitory concentration against Candida krusei 70; type: functional; method in brief: as §1
Candida tropicalis = experiment: In vitro evaluation of minimum inhibitory concentration against Candida tropicalis 2.11; type: functional; method in brief: as §1
Candida albicans [8] = experiment: In vitro evaluation of minimum inhibitory concentration against Candida albicans 76; type: functional; method in brief: as §1
Kluyveromyces marxianus = experiment: In vitro evaluation of minimum inhibitory concentration against Candida pseudotropicalis 13; type: functional; method in brief: as §1
Candida albicans [9] = experiment: In vivo evaluation of minimum inhibitory concentration against Candida albicans 60; type: functional
Method in brief: (§2)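 Broth macrodilution MIC following NCCLS M27-P, in RPMI-1640 buffered with 0.165 M MOPS. Fluconazole was dissolved in water and other drugs in DMSO. C. parapsilosis ATCC 22019 served as the reference strain in every run. MIC was the lowest concentration giving turbidity at or below the 80% inhibition standard.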

Mus sp. [10] = experiment: In vivo evaluation of % survival rate after peroral administration on 7th day at dose 2.5 mg/kg; type: functional; conditions: for survival at 2.5 mg/kg: Mus sp., po
Mus sp. [11] = experiment: In vivo evaluation of % survival rate after peroral administration on 5th day at dose 2.5 mg/kg; type: functional; conditions: for survival at 2.5 mg/kg: Mus sp., po
Nannizzia gypsea = experiment: In vitro evaluation of minimum inhibitory concentration against Microsporum gypseum 22; type: functional; method in brief: as §1
Nakaseomyces glabratus = experiment: In vitro evaluation of minimum inhibitory concentration against Torulopsis glabrata 78; type: functional; conditions: Nakaseomyces glabratus; read-out: MIC; method in brief: as §1
Candida albicans [12] = experiment: In vivo evaluation of minimum inhibitory concentration against Candida albicans 406; type: functional; method in brief: as §2
Aspergillus niger = experiment: In vitro evaluation of minimum inhibitory concentration against Aspergillus niger 18; type: functional; conditions: Aspergillus niger; read-out: MIC; method in brief: as §1
Aspergillus fumigatus = experiment: In vitro evaluation of minimum inhibitory concentration against Aspergillus fumigatus 33; type: functional; conditions: Aspergillus fumigatus; read-out: MIC; method in brief: as §1
Aspergillus flavus = experiment: In vitro evaluation of minimum inhibitory concentration against Aspergillus flavus 19; type: functional; conditions: Aspergillus flavus; read-out: MIC; method in brief: as §1
[13] = Candida albicans, read-out: MIC
[14] = Meyerozyma guilliermondii, read-out: MIC
[15] = Microsporum canis, read-out: MIC
[16] = Lodderomyces parapsilosis, read-out: MIC
[17] = Rhodotorula mucilaginosa, read-out: MIC
[18] = Trichophyton benhamiae, read-out: MIC
[19] = Trichophyton rubrum, read-out: MIC
[20] = Pichia kudriavzevii, read-out: MIC
[21] = Candida tropicalis, read-out: MIC
[22] = Kluyveromyces marxianus, read-out: MIC
[23] = Nannizzia gypsea, read-out: MIC

Row | SMILES | MIC (Nakaseomyces glabratus) | MIC (Candida albicans [12]; [13]) | MIC [1, 14] | survival at 2.5 mg/kg (Mus sp. [3]) | MIC (Microsporum canis; [15]) | MIC (Candida parapsilosis; [16]) | MIC (Rhodotorula mucilaginosa; [17]) | MIC (Aspergillus niger) | MIC (Trichophyton benhamiae; [18]) | survival at 2.5 mg/kg (Mus sp. [5]) | MIC (Trichophyton rubrum; [19]) | MIC (Pichia kudriavzevii; [20]) | MIC (Candida tropicalis; [21]) | MIC (Candida albicans [8]; [13]) | MIC (Aspergillus fumigatus) | MIC (Kluyveromyces marxianus; [22]) | MIC (Candida albicans [9]; [13]) | survival at 2.5 mg/kg (Mus sp. [10]) | survival at 2.5 mg/kg (Mus sp. [11]) | MIC (Nannizzia gypsea; [23]) | also measured
1 | C[C@H]1N(C(=O)c2ccc(C(F)(F)F)cc2)CCO[C@@]1(Cn1cncn1)c1ccc(F)cc1F (racemic) |  |  |  |  |  |  |  |  |  |  |  |  |  |  |  |  |  |  |  |  | MIC [1]: 80 µg/mL (≈ 172 µM); Survival (Mus sp. [2]): 10%; Survival (Mus sp. [3]; route oral, 2.5 mg/kg): 100%; MIC (Microsporum canis): 40 µg/mL (≈ 85.8 µM); MIC (Candida parapsilosis): 40 µg/mL (≈ 85.8 µM); Survival (Mus sp. [4]): 70%; MIC (Rhodotorula mucilaginosa): 40 µg/mL (≈ 85.8 µM); MIC (Trichophyton benhamiae): 80 µg/mL (≈ 172 µM); Survival (Mus sp. [5]; route oral, 2.5 mg/kg): 90%; Survival (Mus sp. [6]): 0%; Survival (Mus sp. [7]): 80%; MIC (Trichophyton rubrum): 20 µg/mL (≈ 42.9 µM); MIC (Pichia kudriavzevii): 80 µg/mL (≈ 172 µM); MIC (Candida tropicalis): 80 µg/mL (≈ 172 µM); MIC (Candida albicans [8]): 80 µg/mL (≈ 172 µM); MIC (Kluyveromyces marxianus): 5 µg/mL (≈ 10.7 µM); MIC (Candida albicans [9]): 1.25 µg/mL (≈ 2.68 µM); Survival (Mus sp. [10]; route oral, 2.5 mg/kg): 90%; Survival (Mus sp. [11]; route oral, 2.5 mg/kg): 100%; MIC (Nannizzia gypsea): 40 µg/mL (≈ 85.8 µM)
2 | C[C@H]1N(C(=O)c2ccc(C(F)(F)F)cc2)C[C@H](O)O[C@@]1(Cn1cncn1)c1ccc(Cl)cc1Cl (racemic) | 20 µg/mL (≈ 38.8 µM) | 0.63 µg/mL (≈ 1.22 µM) | 5 µg/mL (≈ 9.7 µM) | 100% | 40 µg/mL (≈ 77.6 µM) | 2.5 µg/mL (≈ 4.85 µM) | 2.5 µg/mL (≈ 4.85 µM) | > 80 µg/mL | 40 µg/mL (≈ 77.6 µM) | 100% | 40 µg/mL (≈ 77.6 µM) | 10 µg/mL (≈ 19.4 µM) | 20 µg/mL (≈ 38.8 µM) | 5 µg/mL (≈ 9.7 µM) | 20 µg/mL (≈ 38.8 µM) | 0.15 µg/mL (≈ 0.291 µM) | 1.25 µg/mL (≈ 2.43 µM) | 100% | 100% | 40 µg/mL (≈ 77.6 µM) | survival at 1 mg/kg (Mus sp. [2]; Mus sp., po): 90%; survival at 1 mg/kg (Mus sp. [4]; Mus sp., po): 100%; survival at 1 mg/kg (Mus sp. [6]; Mus sp., po): 70%; survival at 1 mg/kg (Mus sp. [7]; Mus sp., po): 100%; MIC (Aspergillus flavus): 20 µg/mL (≈ 38.8 µM)
3 | C[C@H]1N(C(=O)c2ccccc2)CCO[C@@]1(Cn1cncn1)c1ccccc1 (racemic) | > 80 µg/mL | > 80 µg/mL | > 80 µg/mL | 40% | > 80 µg/mL | > 80 µg/mL | > 80 µg/mL | > 80 µg/mL | > 80 µg/mL | 0% | > 80 µg/mL | > 80 µg/mL | > 80 µg/mL | > 80 µg/mL | > 80 µg/mL | > 80 µg/mL | > 80 µg/mL | 0% | 0% | > 80 µg/mL | MIC (Aspergillus flavus): > 80 µg/mL
4 | C[C@H]1N(C(=O)c2ccc(C(F)(F)F)cc2)C[C@H](O)O[C@@]1(Cn1cncn1)c1ccc(F)cc1F (racemic) | > 80 µg/mL |  |  | 100% |  |  | > 80 µg/mL |  |  | 100% |  |  | > 80 µg/mL |  |  |  |  | 100% | 100% |  | MIC (Candida albicans [12]): 2.5 µg/mL (≈ 5.18 µM); MIC [1]: >80 µg/mL; Survival (Mus sp. [2]): 55%; MIC (Microsporum canis): 80 µg/mL (≈ 166 µM); MIC (Candida parapsilosis): 80 µg/mL (≈ 166 µM); Survival (Mus sp. [4]): 85%; Survival (Mus sp. [6]): 25%; Survival (Mus sp. [7]): 85%; MIC (Trichophyton rubrum): >80 µg/mL; MIC (Candida albicans [8]): >80 µg/mL; MIC (Kluyveromyces marxianus): 10 µg/mL (≈ 20.7 µM); MIC (Candida albicans [9]): 10 µg/mL (≈ 20.7 µM)
5 | C[C@H]1N(C(=O)c2ccc(OCC(F)(F)C(F)F)cc2)CC(=O)O[C@@]1(Cn1cncn1)c1ccc(Cl)cc1Cl (racemic) | > 80 µg/mL | 1.25 µg/mL (≈ 2.17 µM) | 80 µg/mL (≈ 139 µM) | 90% | > 80 µg/mL | 20 µg/mL (≈ 34.8 µM) | 80 µg/mL (≈ 139 µM) | > 80 µg/mL | > 80 µg/mL | 60% | > 80 µg/mL | > 80 µg/mL | 80 µg/mL (≈ 139 µM) | 20 µg/mL (≈ 34.8 µM) | > 80 µg/mL | 10 µg/mL (≈ 17.4 µM) | 2.5 µg/mL (≈ 4.35 µM) | 80% | 90% | 80 µg/mL (≈ 139 µM) | MIC (Aspergillus flavus): > 80 µg/mL
